Series [1] in a line: Cytotoxicity against human HMEC1 cells after 72 hrs by crystal violet staining assay. The class given is functional, cell-based. The note with it: HMEC-1, 72 h.
The test system of series [2] is MDA-MB-231. Kind of series: Antimigratory activity against human MDA-MB-231 cells at 1 uM after 18 hrs by wound healing assay. The format is functional, cell-based. The procedure, abridged:
(§1)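 MDA-MB-231 grown to 100% confluence in 96-well plates (2 × 10^5 per well). A ~1 mm scratch was made, detached cells were washed off and compound or DMSO was added for 16–18 h. Cells were fixed in 4% formaldehyde, stained with crystal violet and imaged. Covered area was corrected by an unscratched-and-fixed 0% control and expressed relative to DMSO (100%). Three independent experiments, quintuplicate.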

Series [3] concerns the target T1, Tubulin (Homo sapiens) (UniProt P68371+Q9H4B7+P0DPH7+P68366+Q13509+Q71U36+P04350+Q3ZCM7+P07437+P68363+Q9BQE3+Q6PEY2+Q13885+Q9BVA1+Q9BUF5). In words: Inhibition of tubulin polymerization in human MDA-MB-231 cells assessed as disruption of tubulin cytoskeleton at 100 nM after 24 hrs by Hoechst 33342 staining-based immunohistochemistry. The class given is cell-based. Summed up:
(§2)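 Cells (MDA-MB-231, or T-24 bladder carcinoma) were treated for 24 h at 1–1000 nM, or with DMSO (0.1%). Monomers were extracted for 2 min (80 mM PIPES pH 6.8, 1 mM MgCl2, 5 mM EGTA, 0.5% Triton X-100), then fixed with 0.5% glutaraldehyde and reduced with NaBH4. Staining used BSA blocking, anti-α-tubulin, an AlexaFluor 488 secondary and Hoechst 33342, with confocal imaging.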

For series [4], the system named is CCRF-CEM VCR/R. Kind of series: (§3) Induction of apoptosis in human CCRF-CEM VCR/R cells at 2.5 uM after 72 hrs by CellTitre-Blue assay relative to control. The format is functional. The procedure, abridged: (§4)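 CCRF-CEM-VCR-R cells treated 72 h at 2.5, 1, 0.1 or 0.01 μM; vincristine reference at 2.5 μM. Viability read by CellTiterBlue, reagent added for 2 h at 37 °C, fluorescence measured. Results given as percent of mock-treated control. Three independent experiments in quadruplicate, means ± SEM, t test.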

The test system of series [5] is MDA-MB-231. Kind of series: Antimigratory activity against human MDA-MB-231 cells assessed as reduction in wound closure at 100 nM after 18 hrs by wound healing assay. The format is functional. The procedure, abridged: as §1
The test system of series [6] is MDA-MB-231. Kind of series: Cell cycle arrest in human MDA-MB-231 cells assessed as accumulation at G2/M phase at 10 nM after 48 hrs by propidium iodide staining-based flow cytometry. The format is functional.
In series [7] the test system is MDA-MB-231. In words: Cytotoxicity against human MDA-MB-231 cells at 1 to 1000 nM after 72 hrs by CellTitre-Blue assay. The format is functional, cell-based. Summed up: (§5)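 MDA-MB-231 cells in 96-well plates were exposed to serial dilutions (0.1–1000 nM) for 72 h. CellTiterBlue reagent was added for 2 h at 37 °C and fluorescence was read. Viability is expressed as % of mock-treated control, from which IC50 was taken. Three independent experiments, quadruplicate.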

The target in series [8] is T1, Tubulin (Homo sapiens). In words: Inhibition of tubulin polymerization in human T24 cells at 100 nM after 24 hrs by Hoechst 33342 staining-based immunohistochemistry. The class given is cell-based. The note with it: T-24. Summed up:
as §2

Series [9] deals with MDA-MB-231. In words: Cytotoxicity against human MDA-MB-231 cells after 72 hrs by CellTitre-Blue assay. The format is functional, cell-based. The note with it: MDA-MB-231, 72 h. Summed up:
as §5

For series [10], the system named is MDA-MB-231. Kind of series: Cell cycle arrest in human MDA-MB-231 cells assessed as reduction in G1 phase at 100 nM after 48 hrs by propidium iodide staining-based flow cytometry. The class given is functional. (Flow cytometry measures light scatter and fluorescence of single cells or particles in a stream.)
The test system of series [11] is MDA-MB-231. Kind of series: Cell cycle arrest in human MDA-MB-231 cells assessed as accumulation at G2/M phase at 100 nM after 48 hrs by propidium iodide staining-based flow cytometry (reference value: 22%). The format is functional.
For series [12], the system named is CCRF-CEM VCR/R. In words: (§6) Induction of apoptosis in human CCRF-CEM VCR/R cells at 1 uM after 72 hrs by CellTitre-Blue assay relative to control. The class given is functional. Summed up:
as §4

Series [13] has as its target T1, Tubulin (Homo sapiens). In words: Inhibition of tubulin polymerization in human MDA-MB-231 cells assessed as disruption of tubulin cytoskeleton at 10 nM after 24 hrs by Hoechst 33342 staining-based immunohistochemistry. The format is cell-based. The procedure, abridged: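 MDA-MB-231 cells treated 24 h at 1, 10, 100 or 1000 nM, or DMSO 0.1%. Extracted 2 min in PIPES pH 6.8/MgCl2/EGTA/0.5% Triton buffer, fixed with 0.5% glutaraldehyde, reduced with NaBH4, blocked with 0.2% BSA. Anti-α-tubulin 1 h, then AlexaFluor 488 secondary plus Hoechst 33342 for 45 min. Imaged by laser scanning microscopy.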

The target in series [14] is T1, Tubulin (Homo sapiens). In words: Inhibition of tubulin polymerization in human T24 cells at 10 nM after 24 hrs by Hoechst 33342 staining-based immunohistochemistry. The class given is cell-based. The note with it: T-24.
The test system of series [15] is MDA-MB-231. In words: Cell cycle arrest in human MDA-MB-231 cells assessed as accumulation at G2/M phase at 10 nM after 48 hrs by propidium iodide staining-based flow cytometry (reference value: 22%). The format is functional.
Series [16] is described as follows: as §3. The class given is functional. Summed up:
as §4

Series [17] is described as follows: as §6. The format is functional. Summed up: as §4
Another series has as its system PBMC. Kind of series: Cytotoxicity against human PBMC at 1 uM after 24 to 72 hrs by MTT assay. The format is cell-based. Background: Formazan colour is commonly taken as a measure of viable cells.
The next series relates to CCRF-CEM. Kind of series: Induction of apoptosis in human CCRF-CEM cells at 1 to 100 nM after 48 hrs by propidium iodide staining-based flow cytometry. The class given is functional, cell-based. The procedure, abridged:
(§7)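 CCRF-CEM or CCRF-CEM-VCR-R cells were treated for 48 h. Cells were permeabilized in hypotonic propidium iodide solution and analysed by flow cytometry in logarithmic mode. Apoptosis was scored as the sub-G1 (DNA fragmentation) percentage.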

A short description of series [18]: Induction of apoptosis in human CCRF-CEM VCR/R cells at 1 uM after 48 hrs by propidium iodide staining-based flow cytometry. The format is functional. Summed up:
as §7

The nature of series [19]: Induction of apoptosis in human CCRF-CEM VCR/R cells assessed as cell viability at 2.5 uM after 72 hrs by CellTitre-Blue assay relative to control. The format is functional. The note with it: read-out: Activity. Summed up: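 Vincristine-resistant CCRF-CEM-VCR-R cells in 96-well plates were treated for 72 h at 0.01, 0.1, 1 or 2.5 μM. Viability was read by CellTiterBlue as % of mock-treated control. Three independent experiments, quadruplicate; t test.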

Results on four compounds are retold here after ChEMBL document CHEMBL3120073, “Simplified pretubulysin derivatives and their biological effects on cancer cells” (J Nat Prod, 2014).

The structures appear in SMILES notation. Active and inactive are the calls of the source. The rule behind the calls is not given here.

As a reminder, the EC50 is the concentration at which the effect is half-maximal. In general, IC50 refers to the concentration that gives 50% inhibition. Take `CC[C@H](C)[C@H](NC(=O)[C@H]1CCCCN1C)C(=O)N(C)[C@H](CCc1cccc(C(=O)N[C@@H](Cc2ccccc2)C[C@H](C)C(=O)O)c1)C(C)C`: the EC50 in series [1] was determined as 13.2 nM. In addition, the outcome in the series with MDA-MB-231 [2], with CCRF-CEM VCR/R [4], in the series on MDA-MB-231 [7] and in the series with MDA-MB-231 [10] was Active. Further, the inhibition entry at Tubulin (Homo sapiens) [3] and on Tubulin (Homo sapiens) [8] was “Active” in each case. In addition, the outcome in the series on MDA-MB-231 [5] and with MDA-MB-231 [6] was inactive. In the series on MDA-MB-231 [9], the 50% inhibitory concentration (IC50) came out at 100 nM. For the same compound, the Activity with MDA-MB-231 [11] was determined as 33%.

`CC[C@H](C)[C@H](NC(=O)[C@H]1CCCCN1C)C(=O)N(C)[C@H](CCc1nc(C(=O)N[C@H](CCC(=O)O)Cc2ccccc2)cs1)C(C)C`: in [1], the EC50 amounted to 4.4 nM. Also, the result in the series on MDA-MB-231 [2], in the series on CCRF-CEM VCR/R [4], with CCRF-CEM VCR/R [12], in the series with MDA-MB-231 [7] and in the series on MDA-MB-231 [10] was Active. Moreover, the Activity amounted to 35% in the series with MDA-MB-231 [5] and 60% with MDA-MB-231 [11]. Further, in the series with MDA-MB-231 [6], the result was inactive. Also, the inhibition entry on Tubulin (Homo sapiens) [13] and at Tubulin (Homo sapiens) [14] was “Active” in each case. The IC50 in the series with MDA-MB-231 [9] was 10.1 nM.

As to `CC[C@H](C)[C@H](NC(=O)[C@H]1CCCCN1C)C(=O)N(C)[C@H](CCc1nc(C(=O)N[C@@H](Cc2ccccc2)C[C@H](C)C(=O)O)cs1)C(C)C`, the Activity in the series with MDA-MB-231 [15] is reported as >30%; in series [16] it was 30%; in series [17], 70%; in the series on PBMC, “Toxic”. Besides, the result in the series on MDA-MB-231 [2] and with MDA-MB-231 [7] was Active. For the same compound, the inhibition entry on Tubulin (Homo sapiens) [13] and at Tubulin (Homo sapiens) [14] was “Active” in each case. In the series with MDA-MB-231 [9], this compound showed an IC50 of 0.6 nM.

For `CC[C@]1(O)C[C@H]2CN(CCc3c([nH]c4ccccc34)[C@@](C(=O)OC)(c3cc4c(cc3OC)N(C=O)[C@H]3[C@@](O)(C(=O)OC)[C@H](OC(C)=O)[C@]5(CC)C=CCN6CC[C@]43[C@@H]65)C2)C1` [VINCRISTINE], in the series with CCRF-CEM, the outcome was Active. This compound yielded an Activity in [18] of 20%. This compound gave an IC50 in the series on MDA-MB-231 [9] of 1.6 nM. In [19], the viability at 2.5 µM turned out to be 80%.
